Test results reported in ChEMBL document CHEMBL4622944 (Bioorg Med Chem Lett, 2020).
One block for each molecule: values may come before it.

Columns and labels:
[1] = tested on: HCT-116; test: Antiproliferative activity against human HCT116 cells assessed as reduction in cell viability by MTT assay; type: functional, cell-based
[2] = tested on: A549; test: Antiproliferative activity against human A549 cells assessed as reduction in cell viability by MTT assay; type: functional, cell-based
[3] = tested on: PC-3; test: Antiproliferative activity against human PC3 cells assessed as reduction in cell viability by MTT assay; type: functional, cell-based
[4] = tested on: HCT-116; test: Induction of apoptosis in human HCT116 cells assessed as late apoptotic cells at 9 uM incubated for 24 hrs by annexin V FITC and propidium iodide staining based flow cytometry analysis (reference value: 11 %); type: functional
[5] = tested on: HCT-116; test: Induction of apoptosis in human HCT116 cells assessed as necrotic cells at 9 uM incubated for 24 hrs by annexin V FITC and propidium iodide staining based flow cytometry analysis (reference value: 0.2 %); type: functional
[6] = tested on: HCT-116; test: Induction of cell cycle arrest in human HCT116 cells assessed as S phase at 9 uM incubated for 24 hrs by annexin V and propidium iodide staining based flow cytometry analysis (reference value: 16.08 %); type: functional
Procedure, shortened: (§1)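 HCT116 cells treated 24 h at 0.33, 1.0 or 9.0 µM alongside a non-treated control. Cells were fixed, stained with Annexin-V and propidium iodide, and DNA content was measured by flow cytometry. Percentages of cells in G1, S and G2 phases were quantified.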

[7] = tested on: HCT-116; test: Induction of apoptosis in human HCT116 cells assessed as early apoptotic cells at 9 uM incubated for 24 hrs by annexin V FITC and propidium iodide staining based flow cytometry analysis (reference value: 7.9 %); type: functional
[8] = tested on: HCT-116; test: Induction of apoptosis in human HCT116 cells assessed as viable cells at 9 uM incubated for 24 hrs by annexin V FITC and propidium iodide staining based flow cytometry analysis (reference value: 80.9 %); type: functional; settings: HCT-116, 24 h, read-out: Activity
[9] = tested on: HCT-116; test: Induction of cell cycle arrest in human HCT116 cells assessed as G2 phase at 1 uM incubated for 24 hrs by annexin V and propidium iodide staining based flow cytometry analysis (reference value: 22.11 %); type: functional; procedure, shortened: as §1
[10] = tested on: HCT-116; test: Induction of apoptosis in human HCT116 cells assessed as early apoptotic cells at 1 uM incubated for 24 hrs by annexin V FITC and propidium iodide staining based flow cytometry analysis (reference value: 7.9%); type: functional
[11] = tested on: HCT-116; test: Induction of apoptosis in human HCT116 cells assessed as necrotic cells at 3 uM incubated for 24 hrs by annexin V FITC and propidium iodide staining based flow cytometry analysis (reference value: 0.2 %); type: functional
[12] = tested on: HCT-116; test: Induction of cell cycle arrest in human HCT116 cells assessed as G1 phase at 0.33 uM incubated for 24 hrs by annexin V and propidium iodide staining based flow cytometry analysis (reference value: 61.81 %); type: functional; procedure, shortened: as §1
[13] = tested on: HCT-116; test: Induction of cell cycle arrest in human HCT116 cells assessed as G2 phase at 0.33 uM incubated for 24 hrs by annexin V and propidium iodide staining based flow cytometry analysis (reference value: 22.11 %); type: functional; procedure, shortened: as §1
[14] = tested on: HCT-116; test: Induction of cell cycle arrest in human HCT116 cells assessed as G1 phase at 9 uM incubated for 24 hrs by annexin V and propidium iodide staining based flow cytometry analysis (reference value: 61.81 %); type: functional; procedure, shortened: as §1
[15] = tested on: HCT-116; test: Induction of apoptosis in human HCT116 cells assessed as late apoptotic cells at 1 uM incubated for 24 hrs by annexin V FITC and propidium iodide staining based flow cytometry analysis (reference value: 11 %); type: functional
[16] = tested on: HCT-116; test: Induction of cell cycle arrest in human HCT116 cells assessed as S phase at 1 uM incubated for 24 hrs by annexin V and propidium iodide staining based flow cytometry analysis (reference value: 16.08 %); type: functional; procedure, shortened: as §1
[17] = tested on: HCT-116; test: Inhibition of cell migration in human HCT116 cells assessed as inhibition of wound healing rate measured upto 48 hrs by phase contrast microscopy; type: functional, cell-based
Procedure, shortened: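 Wound-healing scratch assay in HCT116 monolayers treated at 0.3 and 3 µM versus blank control. Phase-contrast images were taken at 0, 24 and 48 h, and the wound-healing rate was assessed.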

[18] = tested on: HCT-116; test: Induction of cell cycle arrest in human HCT116 cells assessed as G1 phase at 1 uM incubated for 24 hrs by annexin V and propidium iodide staining based flow cytometry analysis (reference value: 61.81 %); type: functional; procedure, shortened: as §1
[19] = tested on: HCT-116; test: Induction of apoptosis in human HCT116 cells incubated for 24 hrs by annexin V FITC and propidium iodide staining based flow cytometry analysis; type: functional, cell-based
[20] = tested on: HCT-116; test: Induction of apoptosis in human HCT116 cells assessed as necrotic cells at 1 uM incubated for 24 hrs by annexin V FITC and propidium iodide staining based flow cytometry analysis (reference value: 0.2 %); type: functional
[21] = tested on: HCT-116; test: Induction of cell cycle arrest in human HCT116 cells assessed as G2 phase at 9 uM incubated for 24 hrs by annexin V and propidium iodide staining based flow cytometry analysis (reference value: 22.11 %); type: functional; procedure, shortened: as §1
[22] = tested on: HCT-116; test: Induction of apoptosis in human HCT116 cells assessed as viable cells at 3 uM incubated for 24 hrs by annexin V FITC and propidium iodide staining based flow cytometry analysis (reference value: 80.9 %); type: functional; settings: HCT-116, 24 h, read-out: Activity
[23] = tested on: HCT-116; test: Induction of apoptosis in human HCT116 cells assessed as early apoptotic cells at 3 uM incubated for 24 hrs by annexin V FITC and propidium iodide staining based flow cytometry analysis (reference value: 7.9 %); type: functional
[24] = tested on: HCT-116; test: Induction of apoptosis in human HCT116 cells assessed as total apoptotic cells at 9 uM incubated for 24 hrs by annexin V FITC and propidium iodide staining based flow cytometry analysis (reference value: 18.9%); type: functional
[25] = tested on: HCT-116; test: Induction of apoptosis in human HCT116 cells assessed as viable cells at 1 uM incubated for 24 hrs by annexin V FITC and propidium iodide staining based flow cytometry analysis (reference value: 80.9 %); type: functional; settings: HCT-116, 24 h, read-out: Activity
[26] = tested on: HCT-116; test: Induction of apoptosis in human HCT116 cells assessed as late apoptotic cells at 3 uM incubated for 24 hrs by annexin V FITC and propidium iodide staining based flow cytometry analysis (reference value: 11 %); type: functional
[27] = tested on: HCT-116; test: Induction of cell cycle arrest in human HCT116 cells assessed as S phase at 0.33 uM incubated for 24 hrs by annexin V and propidium iodide staining based flow cytometry analysis (reference value: 16.08 %); type: functional; procedure, shortened: as §1

SMILES: Cn1c(=O)c(=O)n(C2CCCC2)c2nc(N/N=C/c3ccccc3)ncc21
- IC50 [1]: > 100 µM
- IC50 [2]: > 100 µM
- IC50 [3]: 48.2 µM

SMILES: Cn1c(=O)c(=O)n(C2CCCC2)c2nc(N/N=C/c3ccc(O)c(F)c3)ncc21
- IC50 [1]: 59.3 µM
- IC50 [2]: 97.8 µM
- IC50 [3]: 85.2 µM

SMILES: Cn1c(=O)c(=O)n(C2CCCC2)c2nc(N/N=C/c3cccs3)ncc21
- IC50 [1]: 52.6 µM
- IC50 [2]: > 100 µM
- IC50 [3]: 75.6 µM

SMILES: Cn1c(=O)c(=O)n(C2CCCC2)c2nc(N/N=C/c3ccc(O)cc3)ncc21
- IC50 [1]: 72.5 µM
- IC50 [2]: > 100 µM
- IC50 [3]: > 100 µM

SMILES: COc1ccc(/C=N/Nc2ncc3c(n2)n(C2CCCC2)c(=O)c(=O)n3C)c(OC)c1
- IC50 [1]: > 100 µM
- IC50 [2]: > 100 µM
- IC50 [3]: > 100 µM

SMILES: Cc1cccc(/C=N/Nc2ncc3c(n2)n(C2CCCC2)c(=O)c(=O)n3C)c1
- IC50 [1]: > 100 µM
- IC50 [2]: 34.5 µM
- IC50 [3]: 53.6 µM

SMILES: COc1ccc(/C=N/Nc2ncc3c(n2)n(C2CCCC2)c(=O)c(=O)n3C)cc1
- IC50 [1]: 36.1 µM
- IC50 [2]: > 100 µM
- IC50 [3]: 26.2 µM

These reach a lower IC50 [1]. Values come first.

- IC50 [1]: 8.39 µM
- IC50 [2]: 6.59 µM
- IC50 [3]: 9.25 µM
SMILES: Cn1c(=O)c(=O)n(C2CCCC2)c2nc(N/N=C/c3ccc(F)cc3Br)ncc21

- IC50 [1]: 9.02 µM
- IC50 [2]: 9.41 µM
- IC50 [3]: 8.55 µM
SMILES: Cn1c(=O)c(=O)n(C2CCCC2)c2nc(N/N=C/c3ccc(F)c(Cl)c3)ncc21

- IC50 [1]: 4.36 µM
- IC50 [2]: 3.23 µM
- IC50 [3]: 8.2 µM
SMILES: Cn1c(=O)c(=O)n(C2CCCC2)c2nc(N/N=C/c3cc(C(F)(F)F)cc(C(F)(F)F)c3)ncc21
- Activity [4]: 18%
- Activity [5]: 0.4%
- Activity [6]: 11.41%
- Activity [7]: 20.3%
- viability at 9 µM [8]: 61.3%
- Activity [9]: 17.98%
- Activity [10]: 10.3%
- Activity [11]: 0.2%
- Activity [12]: 62.69%
- Activity [13]: 17.31%
- Activity [14]: 67.2%
- Activity [15]: 11.1%
- Activity [16]: 16.56%
- inhibition [17]: Dose-dependent effect
- Activity [18]: 65.46%
- Activity [19]: Dose-dependent effect
- Activity [20]: 0.5%
- Activity [21]: 21.39%
- viability at 3 µM [22]: 77.4%
- Activity [23]: 10.2%
- Activity [24]: 38.3%
- viability at 1 µM [25]: 78.1%
- Activity [26]: 12.2%
- Activity [27]: 20%

- IC50 [1]: 5.61 µM
- IC50 [2]: 8.78 µM
- IC50 [3]: 9.26 µM
SMILES: Cn1c(=O)c(=O)n(C2CCCC2)c2nc(N/N=C/c3cc([N+](=O)[O-])ccc3Cl)ncc21

- IC50 [1]: 15.2 µM
- IC50 [2]: 12.3 µM
- IC50 [3]: 20.3 µM
SMILES: Cn1c(=O)c(=O)n(C2CCCC2)c2nc(N/N=C/c3cccc([N+](=O)[O-])c3)ncc21

- IC50 [1]: 9.01 µM
- IC50 [2]: 14.1 µM
- IC50 [3]: 21 µM
SMILES: CSc1ccc(/C=N/Nc2ncc3c(n2)n(C2CCCC2)c(=O)c(=O)n3C)cc1

- IC50 [1]: 13.8 µM
- IC50 [2]: 11 µM
- IC50 [3]: 15.2 µM
SMILES: Cn1c(=O)c(=O)n(C2CCCC2)c2nc(N/N=C/c3ccc(F)cc3Cl)ncc21

- IC50 [1]: 26.4 µM
- IC50 [2]: 39.1 µM
- IC50 [3]: 17.2 µM
SMILES: Cn1c(=O)c(=O)n(C2CCCC2)c2nc(N/N=C/c3cccc(Cl)c3Cl)ncc21
